Measured values as given in ChEMBL document CHEMBL4732196, “Structural optimization towards promising β-methyl-4-acrylamido quinoline derivatives as PI3K/mTOR dual inhibitors for anti-cancer therapy: The in vitro and in vivo biological evaluation” (Eur J Med Chem, 2021).

What was measured:
[1] = biological target: Mitogen-activated protein kinase 6 (Homo sapiens) (UniProt Q16659); assay: Inhibition of human partial length ERK3 (M1 to P413 residues) expressed in bacterial expression system assessed as residual activity at 10 uM by kinome scan method relative to control
Outline: (§1)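 KINOMEscan binding assay, test compound at 10 μM against a 52-kinase panel. % Ctrl = (compound signal − positive control signal)/(negative control signal − positive control signal) × 100, with DMSO as negative control (100%) and a positive control (0%).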

[2] = biological target: Cyclin-dependent kinase 17 (Homo sapiens) (UniProt Q00537); assay: Inhibition of human full length PCTK2 (M1 to F523 residues) expressed in bacterial expression system assessed as residual activity at 10 uM by kinome scan method relative to control; outline: as §1
[3] = MRT(0 to infinity) in Sprague-Dawley rat at 5 mg/kg, po; assay type: ADME, organism-based; conditions: in vivo
Outline: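 Male Sprague-Dawley rats (n = 3) received a single 5 mg/kg oral gavage dose formulated as a suspension in 0.5% methylcellulose. Plasma concentration-time curves were recorded and mean PK parameters derived.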

Mitogen-activated protein kinase 6 (Homo sapiens), sequence (Q16659 whole entry, the tested form may be a part): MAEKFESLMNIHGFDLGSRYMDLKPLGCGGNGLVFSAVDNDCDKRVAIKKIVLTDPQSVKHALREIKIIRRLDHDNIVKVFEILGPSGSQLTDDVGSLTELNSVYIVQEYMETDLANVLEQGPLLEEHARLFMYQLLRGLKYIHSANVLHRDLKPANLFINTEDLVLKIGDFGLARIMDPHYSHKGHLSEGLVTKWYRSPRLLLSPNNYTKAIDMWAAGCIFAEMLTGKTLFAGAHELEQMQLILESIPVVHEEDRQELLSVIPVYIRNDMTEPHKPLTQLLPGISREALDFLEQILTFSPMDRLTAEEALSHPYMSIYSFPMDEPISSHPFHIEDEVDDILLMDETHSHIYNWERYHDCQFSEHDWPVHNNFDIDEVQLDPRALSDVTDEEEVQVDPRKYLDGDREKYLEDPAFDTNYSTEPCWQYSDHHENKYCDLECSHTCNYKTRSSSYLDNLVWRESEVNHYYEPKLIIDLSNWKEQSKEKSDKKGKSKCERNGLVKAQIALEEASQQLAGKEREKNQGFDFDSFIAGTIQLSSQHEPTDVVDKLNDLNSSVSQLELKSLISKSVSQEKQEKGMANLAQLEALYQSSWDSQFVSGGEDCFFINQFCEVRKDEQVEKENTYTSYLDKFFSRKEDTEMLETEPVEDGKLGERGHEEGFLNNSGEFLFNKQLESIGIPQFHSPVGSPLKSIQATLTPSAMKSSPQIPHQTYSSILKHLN
Cyclin-dependent kinase 17 (Homo sapiens), sequence (Q00537 whole entry, looked up, the tested form may be a part): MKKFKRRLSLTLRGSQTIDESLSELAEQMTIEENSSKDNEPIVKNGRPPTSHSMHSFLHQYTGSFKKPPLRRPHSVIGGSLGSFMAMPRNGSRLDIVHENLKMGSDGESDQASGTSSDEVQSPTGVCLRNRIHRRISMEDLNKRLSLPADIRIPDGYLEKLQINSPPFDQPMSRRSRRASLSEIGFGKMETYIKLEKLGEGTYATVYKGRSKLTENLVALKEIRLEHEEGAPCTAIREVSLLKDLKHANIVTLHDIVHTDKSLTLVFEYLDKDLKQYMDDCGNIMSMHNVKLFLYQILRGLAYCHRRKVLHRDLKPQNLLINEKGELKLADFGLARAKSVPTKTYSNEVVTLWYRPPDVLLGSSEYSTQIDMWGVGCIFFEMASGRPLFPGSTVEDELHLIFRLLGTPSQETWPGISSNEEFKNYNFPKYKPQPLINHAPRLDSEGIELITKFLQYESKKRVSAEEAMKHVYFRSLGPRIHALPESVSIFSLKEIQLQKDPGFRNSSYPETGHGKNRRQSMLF

Activity [1]: 78% | Activity [2]: 100% | MRT inf [3]: 2.57 h
SMILES: COc1ncc(-c2ccc3nccc(/C(C)=C/C(=O)N4CCN(C)CC4)c3c2)cc1NS(=O)(=O)c1ccc(F)cc1F
